Screening data from PubChem BioAssay.
Sampled rows, rich in hits. Any-hit rate of the full collection: about 8.9%.
MT stabilize HCS: microtubule stabilizers in HeLa cells, primary screen, imaging, high-content imaging. % tubulin-high responders, % at 10 µM. actives 0.83% (n = 200,000). HeLa tubulin immunostaining HCS, 24 h; share of cells brighter than vehicle mean+2SD;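 active means plate Z-score above 3 for both tubulin-high and condensed-nucleus cell shares, with cell loss under 80%, at 10 µM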;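 further: anti alpha tubulin signal scored within the nucleus-defined area of each cell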
bCat nuc transl: modulators of beta-catenin nuclear translocation, primary screen, imaging, HeLa cells, immunofluorescence, high-content | nuclear translocation activity, % at 5 µM | actives 0.3% (n = 190,000) | AID 1665, 2009;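 active means nuclear translocation activity above 50% at 5 µM, with a well cell count of 50 or more; inconclusive means wells under 50 cells across six images, flagged as toxic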;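 further: per-cell ratio of nuclear to cytoplasmic median beta-catenin stain intensity; plate controls were DMSO negative control for no effect and GSK-3 inhibitor IX positive control for full effect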
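assay system = human HeLa cells, endogenous beta-catenin | times = compound treatment 24 h, 37°C, 5% CO2 | detection = Anti-beta-catenin immunofluorescence on PFA-fixed, Triton-permeabilized cells, DAPI nuclei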
Lmaj promast: Leishmania major promastigote growth inhibition, primary screen. Leishmania major promastigotes, resazurin fluorescence viability. inhibition, % at 10 µM. actives 9% (n = 200,000). AID 1063, 2008; in the data active means inhibition above about 50%;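 further: promastigotes grown with compound for 44 hours at 28 °C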
HSV replic up: enhancers of HSV replication in host cells, fold increase, host cell viability; HSV replication augmentation in cells; actives 0.005% (n = 220,000); maximum fold increase; AID 1956, 2009; in the data active means maximum fold increase above about 1.5; inconclusive means no clear call, values can overlap the other calls; tested in PC3 cells
Dynein cargo inh: inhibitors of GR-EGFP nuclear translocation, primary screen, dynein cargo transport inhibitor project, imaging, high-content, 3617.4 mouse cells; test concentration mostly 20 µM; stimulated with dexamethasone, 1 µM; hits give low values; z-score, hits read low; actives 0.47% (n = 220,000); AID 1381, 2008;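 active means plate z-score of nuclear minus cytoplasmic receptor signal below a set negative limit, without overly bright fluorescence or cell loss, cut at about -3.5 in these data, passing the limit was not always enough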;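 further: z-score of nuclear minus cytoplasmic ring GR-EGFP intensity difference per well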
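Buffer or medium: tetracycline-free induction medium containing charcoal-stripped FBS / Reagent: dexamethasone agonist, 1.0 µM final, for 30 min / Technique: automated 10x imaging of fixed Hoechst-stained cells / Times: induction 48 h, compound 1 h, agonist 30 min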
Numbers without * were called inactive; i = inactive; ? = inconclusive; . = no result shown.

SMILES	MT stabilize HCS	bCat nuc transl	Lmaj promast	HSV replic up	Dynein cargo inh
OCCC1CN(Cc2ccc3ncccc3c2)CCN1Cc1ccccc1 (stereo unspecified)	3	-1	32	i	-0.81
COc1ccccc1C(=O)NCC(=O)n1nc(C)cc1C	9	1	-2	i	0.77
Cc1cc(C)c2sc(N(CCN(C)C)C(=O)c3c(F)cccc3F)nc2c1	7	.	26	i	-1.4
COc1ccc(-c2nc(NC(=O)c3n[nH]c(=O)c4ccccc34)sc2C)cc1	3	.	63*	i	-0.068
CCOC(=O)C1=C(N)Oc2cc(O)ccc2C1c1ccc([N+](=O)[O-])cc1 (stereo unspecified)	4	-1	13	i	-0.59
COc1cc(/C=C2\N=C(c3ccccc3)OC2=O)ccc1OCc1c(C)no[n+]1[O-]	3	-1	-6	i	-0.059
Cc1ccc(NC(=O)c2cc(S(=O)(=O)N3CCC4(CC3)OCCO4)ccc2F)cc1	3	-1	96*	i	-0.0022
COc1ccc(-c2c[n+]3c(n2-c2ccc(C)cc2)CCCCC3)cc1	.	2	.	i	0.87
COc1ccc(C2CC(c3ccc(Br)cc3)=NN2C(=S)Nc2ccccc2)cc1 (stereo unspecified)	2	-4	79*	i	0.41
CC(C)(C)Nc1nc(N2CCCC2)nc(N2CCCC2)n1	2	-1	98*	i	-0.75
CCOC(=O)N1CCN(CCC(=O)Nc2cc(OC)cc(OC)c2)CC1	3	0	52*	i	0.61
CCc1ccc(CNc2ccc(O)cc2)cc1	3	.	98*	i	-2.3
CC(C)(C)C(=O)N1CCN(c2ccc([N+](=O)[O-])c(-n3nc(-c4ccccc4)c4ccccc4c3=O)c2)CC1	5	-3	57*	i	-0.74
CC(Oc1ccc(Cl)cc1Cl)C(=O)NCCN1CCOCC1 (stereo unspecified)	2	-3	79*	i	0.62
CO/N=C/C(=N\Nc1ccc(C)cc1)C(=O)c1ccc(OC)cc1	53*	.	8	i	0.14
CCN(CC)CCOCCOc1cc(C)c(Cl)c(C)c1	1	.	99*	i	-0.33
Cc1cc(C)n(-c2cc(N3CCN(S(=O)(=O)c4ccc(Br)cc4)CC3)ccc2[N+](=O)[O-])n1	2	-1	29	i	0.38
CC(=O)OC1COC(OC2C(O)C(C)OC(OC3C(OC4CCC5(C)C(CCC6(C)C5CC=C5C7CC(C)(C)CCC7(C(=O)O)CCC56C)C4(C)CO)OCC(O)C3O)C2O)C(O)C1OC(C)=O (stereo unspecified)	2	-3	-13	i	-5.3*
CC1C(c2ccccc2)N(C)C(c2ccccc2)CC1(O)c1ccccc1 (stereo unspecified)	1	1	98*	i	0.15
CCCSc1nnc(-c2cccc(S(=O)(=O)N(C)C)c2)n1-c1cc(OC)ccc1OC	2	0	53*	i	-0.7
CC(=O)N[C@@H](C)C(=O)OC(C)C(=O)Nc1cccc([N+](=O)[O-])c1 (stereo partly specified)	3	-1	-1	i	-0.69
NS(=O)(=O)c1ccc(CCNCc2cc(Br)ccc2OCc2ccccc2)cc1	3	-5	55*	i	-1.1
Clc1cccc(Oc2ncccn2)c1	1	-1	50*	i	0.34
c1ccc(C2=NNC(=NC3CC3)SC2)cc1	2	-4	-5	i	-0.33
O=C(CCNc1ccc(F)c(Cl)c1)c1ccco1	2	-1	96*	i	-0.77
SMILES	MT stabilize HCS	bCat nuc transl	Lmaj promast	HSV replic up	Dynein cargo inh
CCOc1ccc2nc(Cl)c(C3CC(c4ccco4)=NN3S(=O)(=O)c3ccccc3)cc2c1 (stereo unspecified)	2	-5	100*	i	1.3
O=C(O)CCCC(=O)N1CCc2cc(S(=O)(=O)NCc3ccccc3)ccc21	7	1	5	i	-0.28
Cn1c(=NC(=O)CN2C(=O)C3CC=CCC3C2=O)sc2ccccc21 (stereo unspecified)	4	-3	99*	i	-1.3
Cc1ccc2cc(/C=N/NC(=O)c3ccc(F)cc3)c(Cl)nc2c1	2	1	-4	i	-0.85
Nc1nc(CN2CCCCCC2)nc(Nc2ccccc2)n1	3	1	0	i	-0.65
CCOc1ncccc1C(=O)OCc1ccc(Cl)cc1	3	0	-8	i	-0.25
COc1ccc(C2=NN(C(=O)CSc3ncccn3)C(c3cccc(OC)c3OC)C2)cc1 (stereo unspecified)	9	2	79*	i	-0.24
CC1CCC2C(=O)N(c3ccccc3OC(=O)c3ccccc3)C(=O)C2C1 (stereo unspecified)	2	-3	-6	.	0.23
CCOc1ccc(CN2CCN(Cc3cc4ccccc4[nH]3)CC2CCO)cc1 (stereo unspecified)	3	2	79*	i	-0.44
Cn1c(-c2ccccn2)[n+](C)c2ccccc21	3	0	-1	i	-0.87
O=C(N/N=C/c1coc2ccccc2c1=O)c1ccccc1	5	0	-5	i	-0.11
CC1CC(OCC(O)C[N+]2(C)CCOCC2)CC(C)(C)C1 (stereo unspecified)	2	0	-7	i	0.76
CSc1cccc(CN2CCN(Cc3ccccc3)C(CCO)C2)c1 (stereo unspecified)	3	0	84*	i	0.46
Cc1ccn2cc(-c3cc4ccccc4oc3=O)nc2c1	18	2	-3	i	2.6
Cc1ccc(S(=O)(=O)N(C)C)cc1NC(=O)CN1C(=O)NC2(CCCc3ccccc32)C1=O (stereo unspecified)	2	0	72*	i	0.074
O=C(Nc1nc(-c2cccs2)cs1)c1ccc(S(=O)(=O)N2CCCC2)cc1	5	2	77*	i	1.2
Cc1ccc(CCNC(=O)c2ccc(CS(=O)(=O)Cc3ccccc3F)o2)cc1	1	-4	75*	i	-0.36
OCc1nc2ccccc2n1CC(O)COc1ccccc1 (stereo unspecified)	2	1	-4	i	-0.53
Cc1ccc(S(=O)(=O)/C(C#N)=C/c2c(Oc3ccc(Cl)cc3)nc3c(C)cccn3c2=O)cc1	2	-2	77*	i	-0.033
C/C(=C1\SC(N2CCOCC2)=NC1=O)c1ccc(C)cc1	2	0	-15	i	-0.39
COc1ccc(Nc2cc(C)nc3nc(C)nn23)c(OC)c1	3	-1	-4	i	0.21
Cc1[nH]c2ccccc2c1C(C[N+](=O)[O-])c1ccco1 (stereo unspecified)	3	1	14	i	-0.59
